We go through 29 compounds from ChEMBL document CHEMBL3120119, “Development of novel tetrahydrothieno[2,3-c]pyridine-3-carboxamide based Mycobacterium tuberculosis pantothenate synthetase inhibitors: molecular hybridization from known antimycobacterial leads” (Bioorg Med Chem, 2014).

pIC50: −log10 of the molar value. In brackets after ≈: the same amount, converted by molar mass.

The target in series [1] is T1, Pantothenate synthetase (Mycobacterium tuberculosis, UniProt P9WIL5).
T1 sequence (P9WIL5 whole entry): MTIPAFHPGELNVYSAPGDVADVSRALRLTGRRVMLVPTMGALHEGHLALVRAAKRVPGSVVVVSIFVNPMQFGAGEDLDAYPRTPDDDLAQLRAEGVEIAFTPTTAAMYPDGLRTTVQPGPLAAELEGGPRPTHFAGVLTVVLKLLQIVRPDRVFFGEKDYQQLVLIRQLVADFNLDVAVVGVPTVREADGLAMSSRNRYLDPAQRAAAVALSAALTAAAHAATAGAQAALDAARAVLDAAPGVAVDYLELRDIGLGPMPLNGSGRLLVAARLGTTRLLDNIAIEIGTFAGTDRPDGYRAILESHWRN
Description: Inhibition of Mycobacterium tuberculosis pantothenate synthetase expressed in Escherichia coli BL21 (DE3). Put shortly: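 panC (Rv3602c) cloned into E. coli BL21(DE3). Coupled assay: reagent mix of NADH, pantoic acid, β-alanine, ATP, phosphoenolpyruvate, MgCl2, myokinase, pyruvate kinase, lactate dehydrogenase; reaction started with PS; A340 read every 12 s for 120 s.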

Series [2] deals with Mycobacterium tuberculosis. The series can be described thus: Antimycobacterial activity against Mycobacterium tuberculosis H37Rv ATCC 27294 after 28 days by agar dilution method. Type of series: functional. Particulars: H37Rv ATCC 27294, 672 h. In a few lines:
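Agar dilution on Middlebrook 7H11 agar tubes with OADC, drug 50 to 0.78 µg/mL, in duplicate. Inoculum from fresh slants adjusted to 1 mg/mL wet weight in 0.05% Tween 80 saline, diluted 10^-2 (~10^7 cfu/mL); 5 µL spotted. Incubated 37 °C, MIC read after 28 days.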

A short description of series [3]: Cytotoxicity against mouse RAW264.7 cells at 50 uM after 72 hrs by MTT assay. Type of series: cell-based. The settings on record: read-out: INH.
In series [4] the target is T2, Pantothenate synthetase (Mycobacterium tuberculosis) (UniProt P9WIL5).
T2 sequence (whole entry): T1 sequence (P9WIL5 whole entry)
Description: Binding affinity to Mycobacterium tuberculosis pantothenate synthetase expressed in Escherichia coli BL21 (DE3) assessed as increase in thermal stability. Put shortly:
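Differential scanning fluorimetry: protein–ligand complexes heated from 25 °C to 95 °C in 0.1 °C steps with SYPRO Orange dye; melting temperature shift relative to native protein recorded.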

As for `NC(=O)c1c(NC(=O)c2ccc([N+](=O)[O-])o2)sc2c1CCN(C(=S)NCc1ccccc1)C2`, the pIC50 in series [1] was 4.77. The same compound had a minimum inhibitory concentration (MIC) in series [2] of 26.5 µM (≈ 12.9 µg/mL). In addition, in series [3], the cytotoxicity at 72 h, 50 µM came to 18.1%.
On the same counts, the results for `NC(=O)c1c(NC(=O)c2ccc([N+](=O)[O-])o2)sc2c1CCN(C(=O)NCc1ccccc1)C2` are 4.85, 26.6 µM (≈ 12.5 µg/mL) and 24.3%.
`CC(=O)c1ccc(S(=O)(=O)N2CCc3c(sc(NC(=O)c4ccc([N+](=O)[O-])s4)c3C(N)=O)C2)cc1` gave a pIC50 in series [1] of under 4.60. In series [2], this compound had a minimum inhibitory concentration (MIC) of 46.7 µM (≈ 25 µg/mL).
For the compound `NC(=O)c1c(NC(=O)c2ccc([N+](=O)[O-])s2)sc2c1CCN(S(=O)(=O)c1ccc(Br)cc1)C2`, the pIC50 in series [1] was 4.85. This compound also returned an MIC in series [2] of 21.9 µM (≈ 12.5 µg/mL). Besides, the cytotoxicity at 72 h, 50 µM in series [3] came out at 26.8%.
Turning to `CC[C@@H](CO)NCCN[C@@H](CC)CO` [ETHAMBUTOL], the negative logarithm of the IC50 (pIC50) in series [1] is under 4.60. The MIC in series [2] was 7.64 µM (≈ 1.56 µg/mL).
With `NC(=O)c1c(NC(=O)c2ccc([N+](=O)[O-])o2)sc2c1CCN(S(=O)(=O)c1ccc([N+](=O)[O-])cc1)C2`, in series [1], the negative logarithm of the IC50 (pIC50) was under 4.60. The same compound returned an MIC in series [2] of 47.9 µM (≈ 25 µg/mL).
On to `COc1ccc(S(=O)(=O)N2CCc3c(sc(NC(=O)c4ccc([N+](=O)[O-])s4)c3C(N)=O)C2)cc1`, for which the pIC50 in series [1] is 4.72. Moreover, in series [2], the MIC stood at 23.9 µM (≈ 12.5 µg/mL). In addition, in series [3], the cytotoxicity at 72 h, 50 µM amounted to 24.5%.
In series [1], `COc1ccc(NC(=O)N2CCc3c(sc(NC(=O)c4ccc([N+](=O)[O-])o4)c3C(N)=O)C2)cc1` showed a pIC50 of 4.82. The compound further displayed an MIC in series [2] of 53.2 µM (≈ 25.8 µg/mL).
In series [1], `NC(=O)c1c(NC(=O)c2ccc([N+](=O)[O-])s2)sc2c1CCN(C(=O)Nc1ccc([N+](=O)[O-])cc1)C2` had a pIC50 of 5.01. Besides, in series [2], inhibition of growth (MIC) required 12.1 µM (≈ 6.24 µg/mL). For the same compound, the cytotoxicity at 72 h, 50 µM in series [3] stood at 33.6%.
On the same counts, the results for `NC(=O)c1c(NC(=O)c2ccc([N+](=O)[O-])o2)sc2c1CCN(C(=O)Nc1ccc([N+](=O)[O-])cc1)C2` are 4.70, 24.9 µM (≈ 12.5 µg/mL) and 36.1%.
In turn, `NC(=O)c1c(NC(=O)c2ccc([N+](=O)[O-])o2)sc2c1CCN(C(=S)Nc1ccc(Cl)cc1)C2` showed a pIC50 in series [1] of 4.72. Further, the minimal inhibitory concentration (MIC) in series [2] was found to be 24.7 µM (≈ 12.5 µg/mL). In series [3], the cytotoxicity at 72 h, 50 µM worked out at 24.7%.
Compound `NC(=O)c1c(NC(=O)c2ccc([N+](=O)[O-])s2)sc2c1CCN(C(=S)Nc1ccc(Cl)cc1)C2` had a pIC50 in series [1] of 5.20. This compound came in with an MIC in series [2] of 11.9 µM (≈ 6.24 µg/mL). Moreover, the cytotoxicity at 72 h, 50 µM in series [3] was 21.4%.
In the case of `COc1ccc(NC(=O)N2CCc3c(sc(NC(=O)c4ccc([N+](=O)[O-])s4)c3C(N)=O)C2)cc1`, the negative logarithm of the IC50 (pIC50) in series [1] was 4.84. Also, the minimum inhibitory concentration (MIC) in series [2] is 24.9 µM (≈ 12.5 µg/mL). Further, in series [3], the cytotoxicity at 72 h, 50 µM came out at 20.9%.
On the same counts, the results for `COc1ccc(S(=O)(=O)N2CCc3c(sc(NC(=O)c4ccc([N+](=O)[O-])o4)c3C(N)=O)C2)cc1` are 4.69, 24.6 µM (≈ 12.5 µg/mL) and 19.4%.
As for `NC(=O)c1c(NC(=O)c2ccc([N+](=O)[O-])o2)sc2c1CCN(S(=O)(=O)c1ccc(F)cc1)C2`, the pIC50 in series [1] was 4.76. In series [2], this compound came in with an MIC of 25.2 µM (≈ 12.5 µg/mL). Moreover, in series [3], the cytotoxicity at 72 h, 50 µM came out at 22.1%.
In series [1], `NC(=O)c1c(NC(=O)c2ccc([N+](=O)[O-])o2)sc2c1CCN(C(=S)Nc1ccc(F)cc1)C2` gave a negative-log IC50 (pIC50) of 4.68. The same compound showed an MIC in series [2] of 25.5 µM (≈ 12.5 µg/mL). Further, the cytotoxicity at 72 h, 50 µM in series [3] was 28.1%.
Consider `NNC(=O)c1ccncc1` [ISONIAZID], for which, in series [1], the negative logarithm of the IC50 (pIC50) was under 4.60. Besides, the minimum inhibitory concentration (MIC) in series [2] turned out to be 0.72 µM (≈ 0.0987 µg/mL).
In the case of `NC(=O)c1c(NC(=O)c2ccc([N+](=O)[O-])s2)sc2c1CCN(S(=O)(=O)c1ccc([N+](=O)[O-])cc1)C2`, the negative-log IC50 (pIC50) in series [1] is 5.23. In series [2], this compound came in with an MIC of 9.28 µM (≈ 4.99 µg/mL). Also, the Tm in series [4] was 50.4 °C. In addition, in series [3], the cytotoxicity at 72 h, 50 µM was 29.2%.
Take `CC(=O)N1CCc2c(sc(NC(=O)c3cccs3)c2C(N)=O)C1`: the pIC50 in series [1] is under 4.60. Moreover, in series [2], the MIC amounted to 9.15 µM (≈ 3.2 µg/mL).
In series [1], `CC(=O)c1ccc(S(=O)(=O)N2CCc3c(sc(NC(=O)c4ccc([N+](=O)[O-])o4)c3C(N)=O)C2)cc1` showed a negative logarithm of the IC50 (pIC50) of under 4.60. In series [2], this compound returned an MIC of 48.2 µM (≈ 25 µg/mL).
On the same counts, the results for `NC(=O)c1c(NC(=O)c2ccc([N+](=O)[O-])o2)sc2c1CCN(C(=O)Nc1ccc(Cl)cc1)C2` are under 4.60 and 51 µM (≈ 25 µg/mL).
In turn, `NC(=O)c1c(NC(=O)c2ccc([N+](=O)[O-])s2)sc2c1CCN(C(=O)Nc1ccc(Cl)cc1)C2` gave a pIC50 in series [1] of 4.99. The compound further came in with an MIC in series [2] of 12.3 µM (≈ 6.23 µg/mL). Moreover, in series [3], the cytotoxicity at 72 h, 50 µM is 24.4%.
Take `NC(=O)c1c(NC(=O)c2ccc([N+](=O)[O-])s2)sc2c1CCN(C(=S)Nc1ccc([N+](=O)[O-])cc1)C2`: in series [1], the pIC50 was 5.04. Further, it took 11.7 µM (≈ 6.24 µg/mL) to inhibit growth in series [2] (MIC). Also, the cytotoxicity at 72 h, 50 µM in series [3] stood at 28.6%.
As to `NC(=O)c1c(NC(=O)c2ccc([N+](=O)[O-])s2)sc2c1CCN(C(=S)NCc1ccccc1)C2`, the pIC50 in series [1] was 4.88. In series [2], this compound yielded an MIC of 19.9 µM (≈ 9.99 µg/mL). Moreover, the cytotoxicity at 72 h, 50 µM in series [3] stood at 22.2%.
In turn, `NC(=O)c1c(NC(=O)c2ccc([N+](=O)[O-])s2)sc2c1CCN(C(=S)Nc1ccc(F)cc1)C2` gave a negative-log IC50 (pIC50) in series [1] of 4.99. The same compound displayed an MIC in series [2] of 12.3 µM (≈ 6.24 µg/mL). Further, in series [3], the cytotoxicity at 72 h, 50 µM came out at 26.8%.
The compound `NC(=O)c1c(NC(=O)c2ccc([N+](=O)[O-])o2)sc2c1CCN(S(=O)(=O)c1ccc(Br)cc1)C2` showed a pIC50 in series [1] of under 4.60. Besides, in series [2], the minimum inhibitory concentration (MIC) amounted to 45 µM (≈ 25 µg/mL).
As for `NC(=O)c1c(NC(=O)c2ccc([N+](=O)[O-])s2)sc2c1CCN(S(=O)(=O)c1ccc(F)cc1)C2`, in series [1], the pIC50 was 4.93. Moreover, the MIC in series [2] came to 12.2 µM (≈ 6.24 µg/mL). Moreover, the cytotoxicity at 72 h, 50 µM in series [3] was 30.2%.
`NC(=O)c1c(NC(=O)c2ccc([N+](=O)[O-])o2)sc2c1CCN(C(=S)Nc1ccc([N+](=O)[O-])cc1)C2` showed a negative-log IC50 (pIC50) in series [1] of 4.73. Also, the minimum inhibitory concentration (MIC) in series [2] was determined as 24.2 µM (≈ 12.5 µg/mL). For the same compound, the cytotoxicity at 72 h, 50 µM in series [3] came to 28.2%.
Compound `NC(=O)c1c(NC(=O)c2ccc([N+](=O)[O-])s2)sc2c1CCN(C(=O)NCc1ccccc1)C2` gave a negative-log IC50 (pIC50) in series [1] of 4.74. In series [2], the minimal inhibitory concentration (MIC) came to 25.7 µM (≈ 12.5 µg/mL). The cytotoxicity at 72 h, 50 µM in series [3] was determined as 26.1%.
